Source: ChEMBL document CHEMBL1155144, “Cytoplasmic-membrane anchoring of a class A beta-lactamase and its capacity in manifesting antibiotic resistance” (2007)
≈ marks a conversion by molar mass, not a printed value.

Columns and labels:
Format in all cases: functional
Escherichia coli [1] = assay: Antimicrobial activity against Escherichia coli JM83 harboring pACYC184-TEM by serial dilution method
Method in brief: (§1)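 Broth serial dilution in LB medium, microtitre format; inoculum 5 x 10^5 CFU/ml; incubated with antibiotic overnight at 37°C; MIC read after overnight growth.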

Escherichia coli [2] = assay: Antimicrobial activity against Escherichia coli JM83 harboring pACYC184-ATEM by serial dilution method; method in brief: as §1
Escherichia coli [3] = assay: Antimicrobial activity against Escherichia coli JM83 by serial dilution method; method in brief: as §1

CC1(C)S[C@@H]2[C@H](NC(=O)[C@H](N)c3ccccc3)C(=O)N2[C@H]1C(=O)O [AMPICILLIN] showed an MIC (Escherichia coli [1]) of 4000 mg/L (≈ 11400 µM), an MIC (Escherichia coli [2]) of 4000 mg/L (≈ 11400 µM) and an MIC (Escherichia coli [3]) of 4 mg/L (≈ 11.4 µM).
CC(C)(O/N=C(\C(=O)N[C@@H]1C(=O)N2C(C(=O)[O-])=C(C[n+]3ccccc3)CS[C@H]12)c1csc(N)n1)C(=O)O [CEFTAZIDIME] showed an MIC (Escherichia coli [1]) of 0.3 mg/L (≈ 0.549 µM), an MIC (Escherichia coli [2]) of 0.3 mg/L (≈ 0.549 µM) and an MIC (Escherichia coli [3]) of 0.3 mg/L (≈ 0.549 µM).
With O=C(Cc1cccs1)N[C@@H]1C(=O)N2C(C(=O)[O-])=C(C[n+]3ccccc3)CS[C@H]12 [CEPHALORIDINE] the MIC (Escherichia coli [1]) was 32 mg/L (≈ 77 µM), the MIC (Escherichia coli [2]) was 32 mg/L (≈ 77 µM) and the MIC (Escherichia coli [3]) was 2 mg/L (≈ 4.81 µM).
CC(=O)OCC1=C(C(=O)O)N2C(=O)[C@@H](NC(=O)Cc3cccs3)[C@H]2SC1 [CEPHALOTHIN] was tested, and the MIC (Escherichia coli [1]) was 64 mg/L (≈ 161 µM), the MIC (Escherichia coli [2]) was 64 mg/L (≈ 161 µM) and the MIC (Escherichia coli [3]) was 4 mg/L (≈ 10.1 µM).
For Cc1onc(-c2ccccc2)c1C(=O)N[C@@H]1C(=O)N2[C@@H]1SC(C)(C)[C@@H]2C(=O)O [OXACILLIN], the MIC (Escherichia coli [1]) was 64 mg/L (≈ 159 µM), the MIC (Escherichia coli [2]) was 8000 mg/L (≈ 19900 µM) and the MIC (Escherichia coli [3]) was 2 mg/L (≈ 4.98 µM).
